Columns and labels:
[1] = Metabolic stability in human liver microsomes assessed as parent compound decline at 10 uM incubated for 60 mins in presence of NADPH by HPLC analysis; type: ADME, Microsome; conditions: read-out: Drug degradation
Procedure, shortened: (§1)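 Compound (10 µM) was incubated 0 or 60 min at 37 °C with pooled HLMs (1 mg/mL), with or without 1 mM NADPH, or in buffer only (0.1 M KH2PO4 pH 7.4). Reactions were stopped with ice-cold acetonitrile. Remaining parent was measured by HPLC-fluorescence relative to 0 min; mean ± SD, n = 3.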

[2] = Selectivity ratio of GI50 for PHA-stimulated human PBL cells to GI50 for human Jurkat cells incubated for 72 hrs by MTT assay
Procedure, shortened: (§2)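 Leukemia cells (CEM, DND-41, Jurkat) were grown in RPMI-1640 at 8×10³ cells/well and left 18 h. Donor PBL were gradient-separated, held overnight, and non-adherent cells set at 5×10^5 cells/mL with 2.5 µg/mL PHA. Both were exposed 72 h at 37 °C to graded compound concentrations, read by MTT. The ratio is PBL GI50 over leukemia GI50.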

B16-BL6 [3] = experiment: Antitumour activity against mouse B16-BL6 cells allografted in C57BL/6 mouse assessed as reduction in tumor mass at 7.5 mg/kg, ip administrated every other day relative to control; type: functional
Procedure, shortened: (§3)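 Male C57BL/6 mice (six weeks old) got 2.5×10^5 BL6-B16 murine melanoma cells s.c. in the dorsolateral flank, in PBS. Once tumors were measurable (about 100 mm³), mice were randomized and given drug i.p. every other day in 50 µL DMSO. Vehicle (DMSO) group served as control. Tumor volume = (D × d²)/2; tumor weight taken at end. 5 animals per group, mean ± SEM.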

Tubulin = Tubulin (Bos taurus, UniProt Q6B856+Q862L2+Q862F3); experiment: Inhibition of bovine brain tubulin polymerization preincubated for 15 mins followed by GTP addition and measured for 20 mins by turbidimetry-based spectrophotometric method
Procedure, shortened: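 Bovine brain tubulin (10 µM) was preincubated with varying compound concentrations in 0.8 M monosodium glutamate, pH 6.6, for 15 min at 30 °C, then cooled to 0 °C. GTP was added to 0.4 mM final and the mix warmed to 30 °C. Turbidity was followed at 350 nm. IC50 = concentration inhibiting extent of assembly 50% after 20 min.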

RS4-11 = experiment: Growth inhibition of human RS4:11 cells incubated for 72 hrs by MTT assay; type: functional; conditions: RS4-11, 72 h
Procedure, shortened: (§4)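 Leukemia lines were grown in RPMI-1640; the CEM^Vbl-100 medium also contained 100 ng/mL vinblastine. Cells were seeded at 8 × 10³ per well and left 18 h at 37 °C, 5% CO2. Medium was then replaced with fresh medium holding graded compound concentrations (DMSO stocks), in triplicate, for 72 h. Viability was read by MTT, and GI50 = concentration inhibiting proliferation 50%.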

[4] = Selectivity ratio of GI50 for PHA-stimulated human PBL cells to GI50 for human DND41 cells incubated for 72 hrs by MTT assay; procedure, shortened: as §2
MDA-MB-231 = experiment: Growth inhibition of human MDA-MB-231 cells incubated for 72 hrs by MTT assay; type: functional; conditions: MDA-MB-231, 72 h
[5] = Selectivity ratio of GI50 for human PBL cells to GI50 for human Jurkat cells incubated for 72 hrs by MTT assay
Procedure, shortened: as §2, with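 “overnight in RPMI-1640/10% FBS,” for “overnight,”, “without PHA (resting).” for “with 2.5 µg/mL PHA.”, “h” for “h at 37 °C”, “graded” for “graded compound”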

CCRF-CEM = experiment: Growth inhibition of human CEM cells incubated for 72 hrs by MTT assay; type: functional; procedure, shortened: as §4
[6] = Selectivity ratio of GI50 for human PBL cells to GI50 for human CEM cells incubated for 72 hrs by MTT assay; type: functional
Procedure, shortened: as §2, with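 “overnight in RPMI-1640/10% FBS,” for “overnight,”, “without PHA (resting).” for “with 2.5 µg/mL PHA.”, “h” for “h at 37 °C”, “graded” for “graded compound”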

HL-60 = experiment: Growth inhibition of human HL60 cells incubated for 72 hrs by MTT assay; type: functional; conditions: HL-60, 72 h; procedure, shortened: as §4
HeLa = experiment: Growth inhibition of human HeLa cells incubated for 72 hrs by MTT assay; type: functional
[7] = Growth inhibition of human DND41 cells incubated for 72 hrs by MTT assay; type: functional; conditions: DND41, 72 h; procedure, shortened: as §4
[8] = Toxicity in C57BL/6 mouse allografted with mouse B16-BL6 cells assessed as change in body weight at 3 to 7.5 mg/kg, ip administrated every other day; type: organism-based; conditions: in vivo
Procedure, shortened: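 Male six-week-old C57BL/6 mice were given BL6-B16 murine melanoma cells subcutaneously in the dorsolateral flank in PBS. Once tumours reached about 100 mm³, mice were randomised and dosed intraperitoneally every other day with 3.0 or 7.5 mg/kg in DMSO, or vehicle alone. Body weight change was followed; 5 animals per group, mean ± SEM.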

Tubulin (Bos taurus) = Tubulin (Bos taurus) (UniProt Q6B856+Q862L2+Q862F3); experiment: Inhibition of [3H]colchicine binding to bovine brain tubulin at 5 uM relative to control
Procedure, shortened: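 Bovine brain tubulin at 1 µM was incubated with 5 µM [3H]colchicine and the test compound at 5 µM. Inhibition of colchicine binding was measured relative to a control.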

[9] = Selectivity ratio of GI50 for PHA-stimulated human PBL cells to GI50 for human CEM cells incubated for 72 hrs by MTT assay; procedure, shortened: as §2
[10] = Metabolic stability in human liver microsomes assessed as parent compound decline at 10 uM incubated for 60 mins in absence of NADPH by HPLC analysis; type: ADME, Microsome; conditions: read-out: Drug degradation; procedure, shortened: as §1
Jurkat = experiment: Growth inhibition of human Jurkat cells incubated for 72 hrs by MTT assay; type: functional; procedure, shortened: as §4
B16-BL6 [11] = experiment: Growth inhibition of mouse B16-BL6 cells incubated for 72 hrs by MTT assay; type: functional; conditions: B16-BL6, 72 h
MCF7 = experiment: Growth inhibition of human MCF7 cells incubated for 72 hrs by MTT assay; type: functional; conditions: MCF7, 72 h
[12] = Growth inhibition of human PBL cells incubated for 72 hrs by MTT assay; type: cell-based; conditions: PBL cells (peripheral blood lymphocytes)
Procedure, shortened: (§5)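 PBL from healthy donors were isolated on a Lymphoprep gradient, held overnight in RPMI-1640 with 10% FBS, and the non-adherent cells resuspended at 5 × 10^5 cells/mL. Proliferating cultures got 2.5 µg/mL PHA; resting cultures got none. Compound was added at several concentrations for 72 h and viability read by MTT. GI50 reported as mean ± SEM of three experiments.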

MDA-MB-468 = experiment: Growth inhibition of human MDA-MB-468 cells incubated for 72 hrs by MTT assay; type: functional; conditions: MDA-MB-468, 72 h
[13] = Growth inhibition of PHA-stimulated human PBL cells incubated for 72 hrs by MTT assay; type: cell-based; conditions: PHA-stimulated PBL cells (peripheral blood lymphocytes); procedure, shortened: as §5
[14] = Selectivity ratio of GI50 for human PBL cells to GI50 for human DND41 cells incubated for 72 hrs by MTT assay
Procedure, shortened: as §2, with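 “overnight in RPMI-1640/10% FBS,” for “overnight,”, “without PHA (resting).” for “with 2.5 µg/mL PHA.”, “h” for “h at 37 °C”, “graded” for “graded compound”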

[15] = Growth inhibition of multidrug-resistant human CEM/VBL100 cells incubated for 72 hrs by MTT assay; type: functional; conditions: CEM/VBL100, 72 h; procedure, shortened: as §4
HT-29 = experiment: Growth inhibition of human HT-29 cells incubated for 72 hrs by MTT assay; type: functional; conditions: HT-29, 72 h
B16-BL6 [16] = experiment: Antitumour activity against mouse B16-BL6 cells allografted in C57BL/6 mouse assessed as reduction in tumor mass at 3 mg/kg, ip administrated every other day relative to control; type: functional; procedure, shortened: as §3
A2058 = experiment: Growth inhibition of human A2058 cells incubated for 72 hrs by MTT assay; type: functional; conditions: A2058, 72 h
A-375 = experiment: Growth inhibition of human A375 cells incubated for 72 hrs by MTT assay; type: functional; conditions: A-375, 72 h
[17] = Metabolic stability in human liver microsomes at 10 uM incubated for 15 mins in presence of NADPH and non-selective CYP inhibitor quercetin by HPLC analysis; type: ADME, Microsome; conditions: 0.25 h
Procedure, shortened: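 Compound (10 µM) was incubated 0 and 15 min at 37 °C with pooled HLMs and 1 mM NADPH in 0.1 M KH2PO4 pH 7.4, with or without 100 µM quercetin. Parent remaining was measured by HPLC-fluorescence relative to 0 min; mean ± SD, n = 3.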

[18] = Stability in phosphate buffer at pH 7.4 at 10 uM incubated for 30 mins by HPLC analysis; type: physicochemical; conditions: pH 7.4, 0.5 h
Procedure, shortened: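 No microsomes or NADPH: compound (10 μM final) held in 0.1 M KH₂PO₄ pH 7.4 at 37 °C. Samples taken at 0 and 30 min, quenched with ice-cold acetonitrile, centrifuged, analysed by HPLC with fluorescence detection. Percent parent remaining relative to 0 min; mean ± SD, n = 3.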

[19] = Metabolic stability in human liver microsomes assessed as half life at 10 uM incubated for 30 mins in presence of NADPH by HPLC analysis; type: ADME, Microsome
Procedure, shortened: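 Compound (10 µM) was incubated at 37 °C with 0.5 mg/mL pooled HLMs and 1 mM NADPH in 0.1 M KH2PO4 pH 7.4, sampled at 0, 2, 5, 15 and 30 min. Controls without NADPH, or buffer only, ran 0 and 30 min. Parent was quantified by HPLC-fluorescence as % of the 0 min level, n = 3. t1/2 = 0.693/k, with k from regression of ln % remaining versus time.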

[20] = Time-dependent metabolic stability in human liver microsomes at 10 uM incubated for 30 mins in presence of NADPH by HPLC analysis; type: ADME, Microsome; conditions: 0.5 h
Procedure, shortened: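 Pooled mixed-gender HLMs (0.5 mg/mL) plus 1 mM NADPH in 0.1 M KH₂PO₄ pH 7.4, compound 10 μM final, 37 °C. Reaction started with microsomes after 3-min equilibration. Stopped with ice-cold acetonitrile at 0, 2, 5, 15, 30 min, then HPLC-fluorescence of supernatant. Percent remaining vs 0 min (mean ± SD, n = 3). Half-life = 0.693/k from linear regression of Ln % remaining vs time.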

[21] = Metabolic stability in human liver microsomes at 10 uM incubated for 30 mins in phosphate buffer at pH 7.4 by HPLC analysis; type: ADME, Microsome; conditions: pH 7.4, 0.5 h
Procedure, shortened: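 Test compound (10 μM, final) incubated at 37 °C with pooled mixed-gender HLMs (0.5 mg/mL) in 0.1 M KH₂PO₄ pH 7.4 without NADPH. Sampled at 0 and 30 min, quenched with ice-cold acetonitrile, centrifuged, supernatant analysed by HPLC with fluorescence detection (ex 344/em 493 nm). Percent remaining calculated from peak area relative to 0 min; mean ± SD, n = 3.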

Structure (SMILES)	metabolised at 1 h, 10 µM [1] [%]	RatioGI50 [2]	IC50 (Tubulin) [nM]	GI50 (RS4-11) [nM]	RatioGI50 [4]	GI50 (MDA-MB-231) [nM]	RatioGI50 [5]	GI50 (CCRF-CEM) [nM]	RatioGI50 [6]	GI50 (HL-60) [nM]	GI50 (HeLa) [nM]	GI50 [7] [nM]	inhibition (Tubulin (Bos taurus)) [%]	RatioGI50 [9]	metabolised at 1 h, 10 µM [10] [%]	GI50 (Jurkat) [nM]	GI50 (MCF7) [nM]	GI50 at 72 h [12] [nM]	GI50 (MDA-MB-468) [nM]	GI50 (HT-29) [nM]	other results
O=C(c1ccccc1)n1ccc2c3c(=O)cc(-c4cccc(F)c4)[nH]c3ccc21	20	10000 - 30000	380	56	10000 - 30000	454	10000 - 30000	44	10000 - 30000	15.1	13.3	10.2	70	10000 - 30000	20	32.4	103	45600	871	402	inhibition in vivo at 7.5 mg/kg (B16-BL6 [3]): 58.4%; Activity [8]: Non-Toxic; GI50 (B16-BL6 [11]): 18 nM; GI50 at 72 h [13]: 17600 nM; RatioGI50 [14]: 10000 - 30000; GI50 [15]: 36 nM; inhibition in vivo at 3 mg/kg (B16-BL6 [16]): 16.7%
O=C(c1ccccc1F)n1ccc2c3c(=O)cc(-c4ccccc4)[nH]c3ccc21	20	–	1300	120	–	3030	–	–	–	276	9.3	240	34	–	20	53.7	1080	–	70	26.6	GI50 (A2058): 322 nM; GI50 (A-375): 332 nM
CCn1ccc2c3c(=O)cc(-c4cccc(F)c4)[nH]c3ccc21	–	10000 - 30000	780 to 840	0.07	10000 - 30000	69	10000 - 30000	2.2	10000 - 30000	0.08	0.7	0.13	83	10000 - 30000	–	0.11	52.7	31300	15	0.9	Stability [17]: Stable; Stability [18]: Stable; GI50 (A2058): 3.5 nM; GI50 (A-375): 11.4 nM; half-life at 10 µM [19]: 11.8 min; Stability [20]: Unstable; GI50 at 72 h [13]: 10800 nM; RatioGI50 [14]: 10000 - 30000; GI50 [15]: 0.8 nM; Stability [21]: Stable

Source: ChEMBL document CHEMBL4334446, “Evaluating the effects of fluorine on biological properties and metabolic stability of some antitubulin 3-substituted 7-phenyl-pyrroloquinolinones” (Eur J Med Chem, 2019)
